Calls of active or inactive are those of the source. The calls are words filed in the database; no cut-off is given here.
Assays:
NCI-H1299 [1] = test: Induction of ROS generation in human H1299 cells at 20 and 40 uM incubated for 3 hrs after pre-incubation with 3 mM NAC for 1 hr by DCFDA staining based flow cytometry; format: functional, cell-based
In short: (§1)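 Cells were exposed for 3 h to compound, or to 25 µM H2O2 as positive control. Where indicated, 3 mM N-acetylcysteine was given 1 h before treatment. Pellets were stained with DCF-DA for 30 min, and intracellular ROS was read as fluorescence shift by flow cytometry against untreated controls.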

MDA-MB-231 [2] = test: Induction of ROS generation in human MDA-MB-231 cells at 20 and 40 uM incubated for 3 hrs by DCFDA staining based fluorescence microscopy; format: functional, cell-based
In short: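 After 3 h exposure at different concentrations, DCFH-DA fluorescence was imaged by fluorescence microscopy. H2O2 (25 µM) served as positive control. In some wells, cells were pretreated with 3 mM N-acetylcysteine before compound addition.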

HCT-116 [3] = test: Increase in p21 (waf1/cip1) protein expression in wild type p53 expressing human HCT116 cells at 10 to 40 uM by Western blot method; format: functional, cell-based
In short: (§2)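 H1299 (p53-null), HCT116 (p53 wild type) and MDA-MB-231 (p53 mutant) cells were treated, then lysates were immunoblotted for p53, p21, PUMA and PARP. β-Actin served as loading control.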

HCT-116 [4] = test: Increase in p21'cip1 protein expression in wild type p53 expressing human HCT116 cells at 10 to 40 uM by Western blot method; format: functional, cell-based; in short: as §2
HCT-116 [5] = test: Increase in PUMA protein expression in wild type p53 expressing human HCT116 cells at 10 to 40 uM by Western blot method; format: functional, cell-based; in short: as §2
MDA-MB-231 [6] = test: Increase in p53 protein expression in p53 mutant expressing human MDA-MB-231 cells at 10 to 40 uM by Western blot method; format: functional, cell-based; in short: as §2
MDA-MB-231 [7] = test: Increase in p21 (waf1/cip1) protein expression in p53 mutant expressing human MDA-MB-231 cells at 10 to 40 uM by Western blot method; format: functional, cell-based; in short: as §2
MDA-MB-231 [8] = test: Increase in p21'cip1 protein expression in p53 mutant expressing human MDA-MB-231 cells at 10 to 40 uM by Western blot method; format: functional, cell-based; in short: as §2
MDA-MB-231 [9] = test: Increase in PUMA protein expression in p53 mutant expressing human MDA-MB-231 cells at 10 to 40 uM by Western blot method; format: functional, cell-based; in short: as §2
MDA-MB-231 [10] = test: Increase in cleaved PARP protein expression in p53 mutant expressing human MDA-MB-231 cells at 10 to 40 uM by Western blot method; format: functional, cell-based; in short: as §2
NCI-H1299 [11] = test: Induction of cell cycle arrest in p53 deficient human H1299 cells assessed as accumulation at G2/M phase incubated for 24 hrs by propidium iodide staining based flow cytometry; format: functional
Mus musculus [12] = test: Toxicity in mouse assessed as induction of tremors at 120 mg/kg/week for 2 weeks; format: organism-based; conditions: in vivo, 336 h
Mus musculus [13] = test: Toxicity in mouse assessed as induction of diarrhea at 120 mg/kg/week for 2 weeks; format: organism-based; conditions: in vivo, 336 h
Mus musculus [14] = test: Toxic diuretic effect in 12 hrs fasted CD1 mouse assessed as increase in urine output at 10 mg/kg, ip measured 0 to 6 hrs post dose relative to untreated control; format: toxicity, organism-based; conditions: in vivo
In short: (§3)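 Female CD-1 mice fasted 12 h, then given compound IP at 10 mg/kg in PEG/EtOH/H2O (54:14:32). Vehicle control group included. Mice were housed singly in metabolic cages with free access to water. Voided urine was collected in graduated tubes under the cages over 0–6 h and 6–24 h after injection.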

Mus musculus [15] = test: Toxic diuretic effect in 12 hrs fasted CD1 mouse assessed as increase in urine output at 10 mg/kg, ip measured 6 to 24 hrs post dose relative to untreated control; format: toxicity, organism-based; conditions: in vivo; in short: as §3
[16] = Cytotoxic activity against human GBM10 cells assessed as inhibition of cell proliferation incubated for 72 hrs by MTT assay; format: functional, cell-based; conditions: GBM10, 72 h
In short: (§4)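 MTT cell survival assay. IC50 is the concentration that inhibits tumour cell proliferation by 50%, read from cell survival curves. Values are given as mean ± SD of three independent experiments.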

[17] = Cytotoxic activity against human SF188 cells assessed as inhibition of cell proliferation incubated for 72 hrs by MTT assay; format: functional, cell-based; conditions: SF-188, 72 h; in short: as §4
MDA-MB-231 [18] = test: Cytotoxic activity against human MDA-MB-231 cells assessed as inhibition of cell proliferation incubated for 72 hrs by MTT assay; format: functional, cell-based; conditions: MDA-MB-231, 72 h; in short: as §4
MDA-MB-468 = test: Cytotoxic activity against human MDA-MB-468 cells assessed as inhibition of cell proliferation incubated for 72 hrs by MTT assay; format: functional, cell-based; conditions: MDA-MB-468, 72 h; in short: as §4
HT-29 = test: Cytotoxic activity against human HT-29 cells assessed as inhibition of cell proliferation incubated for 72 hrs by MTT assay; format: functional, cell-based; conditions: HT-29, 72 h; in short: as §4
[19] = Cytotoxic activity against human HT1080 cells assessed as inhibition of cell proliferation incubated for 72 hrs by MTT assay; format: functional, cell-based; conditions: HT-1080, 72 h; in short: as §4
[20] = Potency index, ratio of IC50 for ethacrynic acid to IC50 for test compound for cytotoxic activity against human H1299 cells assessed as inhibition of cell proliferation incubated for 72 hrs by MTT assay; format: functional
In short: (§5)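 Index is the reference IC50 divided by the test IC50. Both IC50s were taken from MTT cell survival curves, each as mean ± SD of three independent experiments.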

[21] = Potency index, ratio of IC50 for ethacrynic acid to IC50 for test compound for cytotoxic activity against human GBM10 cells assessed as inhibition of cell proliferation incubated for 72 hrs by MTT assay; format: functional; in short: as §5
[22] = Potency index, ratio of IC50 for ethacrynic acid to IC50 for test compound for cytotoxic activity against human SKBR3 cells assessed as inhibition of cell proliferation incubated for 72 hrs by MTT assay; format: functional, SK-BR-3
MCF7 = test: Potency index, ratio of IC50 for ethacrynic acid to IC50 for test compound for cytotoxic activity against human MCF7 cells assessed as inhibition of cell proliferation incubated for 72 hrs by MTT assay; format: functional
MDA-MB-231 [23] = test: Reduction in cellular total thiol levels in human MDA-MB-231 cells at 40 uM incubated for 3 hrs by Ellman's reagent based assay; format: functional
In short: (§6)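 Cells exposed to 0–40 µM compound for 3 h, then trypsinized. Total thiols in cell extracts were quantified with Ellman's reagent.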

NCI-H1299 [24] = test: Reduction in cellular total thiol levels in human H1299 cells at 40 uM incubated for 3 hrs by Ellman's reagent based assay; format: functional; in short: as §6
[25] = Cytotoxic activity against human MCF10A cells assessed as inhibition of cell proliferation incubated for 72 hrs by MTT assay; format: cell-based; conditions: mcf-10a; in short: as §4
HCT-116 [26] = test: Induction of ROS generation in human HCT116 cells at 20 and 40 uM incubated for 3 hrs by DCFDA staining based flow cytometry; format: functional, cell-based; in short: as §1
MDA-MB-231 [27] = test: Induction of ROS generation in human MDA-MB-231 cells at 20 and 40 uM incubated for 3 hrs by DCFDA staining based flow cytometry; format: functional, cell-based; in short: as §1
[28] = target: Glutathione S-transferase P (Homo sapiens) (UniProt P09211); test: Inhibition of GSTP1 in human HCT116 cells assessed as reduction in GST-pi activity pre-incubated for 3 hrs followed by chlorodinitrobenzene and reduced glutathione addition by photometric assay; conditions: HCT-116
Sequence of Glutathione S-transferase P (Homo sapiens) (P09211 2-210 limits assumed): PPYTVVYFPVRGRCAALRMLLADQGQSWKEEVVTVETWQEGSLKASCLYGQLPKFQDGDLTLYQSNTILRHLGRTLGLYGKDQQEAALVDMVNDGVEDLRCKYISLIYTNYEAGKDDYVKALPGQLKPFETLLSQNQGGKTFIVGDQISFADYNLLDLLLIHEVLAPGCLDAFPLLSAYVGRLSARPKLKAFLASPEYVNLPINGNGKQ

For `C=C(CC)C(=O)c1ccc(OCC(=O)N[C@@H]2[C@@H](O)[C@H](O)[C@@H](CO)O[C@H]2O)c(Cl)c1Cl`, the Activity (NCI-H1299 [1]) was “inactive”, the Activity (MDA-MB-231 [2]) was “Active” and the Activity (HCT-116 [3]) was “Active”. For the same compound, the Activity (HCT-116 [4]) was “Active”, the Activity (HCT-116 [5]) was “Active” and the Activity (MDA-MB-231 [6]) was “Active”. For the same compound, the Activity (MDA-MB-231 [7]) was “Active”, the Activity (MDA-MB-231 [8]) was “Active” and the Activity (MDA-MB-231 [9]) was “Active”. The Activity (MDA-MB-231 [10]) was “Active”, the Activity (NCI-H1299 [11]) was “Dose-dependent effect” and the Activity (Mus musculus [12]) was “Non-toxic”. For the same compound, the Activity (Mus musculus [13]) was “Non-toxic”, the Activity (Mus musculus [14]) was “Non-toxic” and the Activity (Mus musculus [15]) was “Non-toxic”. The IC50 [16] was 15.2 µM, the IC50 [17] was 12.3 µM and the IC50 (MDA-MB-231 [18]) was 12.2 µM. For the same compound, the IC50 (MDA-MB-468) was 18.4 µM, the IC50 (HT-29) was 21.7 µM and the IC50 [19] was 16.3 µM. For the same compound, the “Ratio IC50” value [20] was 3, the “Ratio IC50” value [21] was 3 and the “Ratio IC50” value [22] was 3. The “Ratio IC50” value (MCF7) was 3, the Imax (MDA-MB-231 [23]) was 58% and the Imax (NCI-H1299 [24]) was 58%. The Activity [25] was “Non-toxic”, the Activity (HCT-116 [26]) was “Active” and the Activity (MDA-MB-231 [27]) was “Active”. For the same compound, the Activity [28] was “Dose-dependent effect”.

Source: ChEMBL document CHEMBL3797027, “Potent anti-proliferative actions of a non-diuretic glucosamine derivative of ethacrynic acid” (Bioorg Med Chem Lett, 2016)
